The values below come from ChEMBL document CHEMBL4033790, “Design and Synthesis of Novel Deuterated Ligands Functionally Selective for the γ-Aminobutyric Acid Type A Receptor (GABAAR) α6 Subtype with Improved Metabolic Stability and Enhanced Bioavailability” (J Med Chem, 2018).

A short description of data set [1]: Metabolic stability in human liver microsomes assessed as parent compound remaining at 10 uM after 60 mins by LC-MS analysis. It is filed as ADME, microsome. The conditions noted are these: read-out: Stability. In a few lines: (§1)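 The 60 min samples of the microsomal incubation (10 μM compound, human or mouse liver microsomes at 0.5 mg/mL, NADPH regenerating system, 37 °C) were analysed by LC-MS. Detection used SIM mode with dual ESI/APCI ionization, calibrated to the retention times and masses of the parent and its O-demethylated metabolites. Peak intensities were measured.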
A general note: Microsomes from liver hold many membrane-bound enzymes, among them those of drug oxidation.

Another data set has as its system Mus musculus. Kind of data set: Neurotoxicity in Swiss Webster mouse assessed as induction of motor impairment at 40 mg/kg administered via oral gavage measured after 10 to 60 mins by rotarod method. The conditions noted are these: in vivo. It is filed as toxicity, organism-based. An outline of the steps: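 Female mice were given a single oral gavage dose of 40 mg/kg, either in 50% PBS/40% propylene glycol/10% DMSO or, for poorly soluble compounds, in 2% polyethylene glycol plus 2.5% hydroxymethyl cellulose. Rotarod performance was tested 10, 30 and 60 min after dosing, with diazepam 5 mg/kg as positive control.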
For orientation: In the rotarod test animals must keep their balance on a rotating rod.

A short description of data set [2]: Drug metabolism in human liver microsomes assessed as CYP450 mediated-O-demethylated 7-bromo-2-(4-hydroxyphenyl)-2H-pyrazolo[4,3-c]quinolin-3(5H)-one metabolite formation after 60 mins by LC-MS analysis. It is filed as ADME. The conditions noted are these: 1 h. An outline of the steps:
(§2)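 The 60-min samples from the human or mouse liver microsome incubations (10 µM compound, 0.5 mg/mL protein, NADPH regenerating system, 37 °C, pH 7.4) were run on LC-MS in SIM mode with dual ESI/APCI ionization. The method was calibrated to each component's retention time and mass, and the peak intensities of the parent and O-demethylated metabolites were measured.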

The subject of the next data set is Liver. Kind of data set: Half life in mouse liver microsomes at 10 uM by LC-MS/MS analysis. It is filed as ADME, microsome. In a few lines: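 Compound at 10 μM final was preincubated 5 min at 37 °C with NADPH regenerating system in phosphate buffer, pH 7.4. Human or mouse liver microsomes (0.5 mg/mL protein) were added to start the reaction. Samples were taken at 0 (no microsomes) and 10–60 min and measured by LC-MS/MS against an internal standard. Half-life = 0.693/k, with k the slope of ln peak-area ratio versus time. Three experiments, each in duplicate.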

The nature of data set [3]: Metabolic stability in mouse liver microsomes assessed as parent compound remaining at 10 uM after 60 mins by LC-MS analysis. It is filed as ADME, microsome. The conditions noted are these: read-out: Stability. An outline of the steps:
as §1

In the next data set the test system is HepG2. As to the kind of experiment: Cytotoxicity against human HepG2 cells assessed as reduction in cell viability up to 400 uM after 48 hrs by CellTiter-Glo assay. It is filed as cell-based. The conditions noted are these: hepg2, 48 h. In a few lines:
(§3)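 HEK293T and HepG2 cells grown in high-glucose DMEM with non-essential amino acids, 10 mM HEPES, penicillin/streptomycin and 10% heat-inactivated FBS. Cells were harvested with trypsin and plated; compound was pin-transferred 3 h later. Incubation was 48 h, then CellTiter-Glo luminescence was read. Controls were DMSO (negative) and a cytotoxic aminoketone (positive). Quadruplicates, three independent runs, normalized to controls, nonlinear regression.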

The target of data set [4] is Voltage-gated inwardly rectifying potassium channel KCNH2 (Homo sapiens, UniProt Q12809). Kind of data set: Displacement of [3H]-dofetilide from human ERG expressed in HEK cell membranes at >10 uM after 60 to 90 mins by scintillation counting. Background: In a radioligand displacement assay an active substance lowers the binding of a labelled ligand.
Voltage-gated inwardly rectifying potassium channel KCNH2, sequence (Q12809 whole entry): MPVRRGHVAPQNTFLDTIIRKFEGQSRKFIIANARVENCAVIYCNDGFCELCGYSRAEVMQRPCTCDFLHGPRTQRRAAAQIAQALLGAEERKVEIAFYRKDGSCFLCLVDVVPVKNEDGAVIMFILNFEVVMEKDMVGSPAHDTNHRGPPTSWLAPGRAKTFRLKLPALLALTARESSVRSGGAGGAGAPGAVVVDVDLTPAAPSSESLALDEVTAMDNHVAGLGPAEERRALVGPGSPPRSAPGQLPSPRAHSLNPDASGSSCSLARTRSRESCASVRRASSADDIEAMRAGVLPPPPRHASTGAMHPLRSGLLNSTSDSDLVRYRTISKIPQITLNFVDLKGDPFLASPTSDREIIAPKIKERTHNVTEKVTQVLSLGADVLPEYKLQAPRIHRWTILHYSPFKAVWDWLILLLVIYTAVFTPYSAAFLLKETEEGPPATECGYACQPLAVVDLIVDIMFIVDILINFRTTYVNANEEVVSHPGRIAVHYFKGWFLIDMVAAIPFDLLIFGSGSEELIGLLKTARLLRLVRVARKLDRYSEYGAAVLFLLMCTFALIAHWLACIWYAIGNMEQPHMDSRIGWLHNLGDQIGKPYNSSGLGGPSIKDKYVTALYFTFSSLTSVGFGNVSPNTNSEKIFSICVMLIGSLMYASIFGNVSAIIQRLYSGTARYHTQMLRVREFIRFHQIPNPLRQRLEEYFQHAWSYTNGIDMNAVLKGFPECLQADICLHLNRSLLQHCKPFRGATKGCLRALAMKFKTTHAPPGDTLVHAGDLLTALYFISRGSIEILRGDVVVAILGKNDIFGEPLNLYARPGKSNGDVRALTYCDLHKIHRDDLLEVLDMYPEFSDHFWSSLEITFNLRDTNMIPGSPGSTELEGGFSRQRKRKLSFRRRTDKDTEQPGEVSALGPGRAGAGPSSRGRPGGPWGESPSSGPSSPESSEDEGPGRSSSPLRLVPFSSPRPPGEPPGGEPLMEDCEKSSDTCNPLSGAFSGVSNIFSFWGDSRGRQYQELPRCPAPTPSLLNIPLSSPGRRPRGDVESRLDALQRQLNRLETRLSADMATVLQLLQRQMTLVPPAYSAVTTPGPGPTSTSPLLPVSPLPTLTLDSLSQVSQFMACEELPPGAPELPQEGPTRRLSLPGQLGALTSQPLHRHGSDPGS
A further data set has as its system HEK-293T. As to the kind of experiment: Cytotoxicity against HEK293T cells assessed as reduction in cell viability up to 400 uM after 48 hrs by CellTiter-Glo assay. The conditions noted are these: human. It is filed as cell-based. In a few lines: as §3
Data set [5] in a line: Drug metabolism in mouse liver microsomes assessed as CYP450 mediated-O-demethylated 7-bromo-2-(4-hydroxyphenyl)-2H-pyrazolo[4,3-c]quinolin-3(5H)-one metabolite formation after 60 mins by LC-MS analysis. It is filed as ADME. The conditions noted are these: 1 h. In a few lines: as §2
Data set [6] is described as follows: Drug metabolism in human liver microsomes assessed as CYP450 mediated-O-demethylated 8-chloro-2-(3-hydroxyphenyl)-2H-pyrazolo[4,3-c]quinolin-3(5H)-one metabolite formation after 60 mins by LC-MS analysis. It is filed as ADME. The conditions noted are these: 1 h. In a few lines:
as §2

The nature of data set [7]: Drug metabolism in mouse liver microsomes assessed as CYP450 mediated-O-demethylated 8-chloro-2-(3-hydroxyphenyl)-2H-pyrazolo[4,3-c]quinolin-3(5H)-one metabolite formation after 60 mins by LC-MS analysis. It is filed as ADME. The conditions noted are these: 1 h. An outline of the steps:
as §2

A short description of data set [8]: Drug metabolism in mouse liver microsomes assessed as CYP450 mediated-O-demethylated 7-hydroxy-2-[6-(trideuteriomethoxy)-3-pyridyl]-5H-pyrazolo[4,3-c]quinolin-3-one metabolite formation after 60 mins by LC-MS analysis. It is filed as ADME. The conditions noted are these: 1 h. In a few lines:
as §2

Data set [9] can be described thus: Drug metabolism in human liver microsomes assessed as CYP450 mediated-O-demethylated 7-hydroxy-2-[6-(trideuteriomethoxy)-3-pyridyl]-5H-pyrazolo[4,3-c]quinolin-3-one metabolite formation after 60 mins by LC-MS analysis. It is filed as ADME. The conditions noted are these: 1 h. An outline of the steps: as §2
The nature of data set [10]: Drug metabolism in human liver microsomes assessed as CYP450 mediated-O-demethylated 7-hydroxy-2-(6-hydroxypyridin-3-yl)-2H-pyrazolo[4,3-c]quinolin-3(5H)-one metabolite formation after 60 mins by LC-MS analysis. It is filed as ADME. The conditions noted are these: 1 h. In a few lines: as §2
The nature of data set [11]: Drug metabolism in human liver microsomes assessed as CYP450 mediated-O-demethylated 2-(6-hydroxypyridin-3-yl)-7-methoxy-2H-pyrazolo[4,3-c]quinolin-3(5H)-one metabolite formation after 60 mins by LC-MS analysis. It is filed as ADME. The conditions noted are these: 1 h. An outline of the steps:
as §2

Data set [12] in a line: Drug metabolism in mouse liver microsomes assessed as CYP450 mediated-O-demethylated 2-(6-hydroxypyridin-3-yl)-7-methoxy-2H-pyrazolo[4,3-c]quinolin-3(5H)-one metabolite formation after 60 mins by LC-MS analysis. It is filed as ADME. The conditions noted are these: 1 h. An outline of the steps:
as §2

Data set [13] can be described thus: Drug metabolism in mouse liver microsomes assessed as CYP450 mediated-O-demethylated 7-hydroxy-2-(6-hydroxypyridin-3-yl)-2H-pyrazolo[4,3-c]quinolin-3(5H)-one metabolite formation after 60 mins by LC-MS analysis. It is filed as ADME. The conditions noted are these: 1 h. In a few lines: as §2

Turning to `[2H]C([2H])([2H])Oc1ccc(-n2nc3c4ccc(Br)cc4[nH]cc-3c2=O)cc1`, the remaining at 1 h, 10 µM was 81.5% in data set [1] and 73.8% in [3]. Besides, the Activity result with Mus musculus, in the data set with HepG2 and in the data set with HEK-293T was “Non-Toxic” each time. For the same compound, the Drug metabolism result in data set [2] and in data set [5] was “Metabolite_Detected” in each case. For the same compound, in the data set with Liver, the t1/2 is 2.3 h. In data set [4], the “inhibition (INH)” value is reported as “Not Active”.

With `[2H]C([2H])([2H])Oc1cccc(-n2nc3c4cc(Cl)ccc4[nH]cc-3c2=O)c1`, the Drug metabolism result in data set [6] and in data set [7] was “Metabolite_Detected” in each case. Moreover, the remaining at 1 h, 10 µM in data set [1] is 93%; in [3] it was 76.6%. In addition, the Activity entry in the data set on Mus musculus, in the data set with HepG2 and in the data set with HEK-293T was “Non-Toxic” each time. Moreover, the t1/2 in the data set on Liver worked out at 2.8 h. The “inhibition (INH)” value in data set [4] is “Not Active”.

On to `[2H]C([2H])([2H])Oc1ccc(-n2nc3c4ccc(OC)cc4[nH]cc-3c2=O)cn1`, for which the Drug metabolism result in [8], in data set [9], in data set [10], in [11], in data set [12] and in [13] was “Metabolite_Detected” each time. Further, the remaining at 1 h, 10 µM in data set [1] was determined as 92.6%; in [3], 92.4%. Moreover, the Activity entry in the data set with Mus musculus is reported as “Non-Toxic”. For the same compound, in data set [4], the “inhibition (INH)” value was “Not Active”.
